Measurements: PMC6226115 (Clinical and Translational Science, 2018)
Values joined by “and” are separate entries in the source; they are usually repeats but may differ in a detail not shown here. Equal values may be shown once. “Also recorded” adds a separate entry of the source.

Columns and labels:
[1] = Phase I safety and tolerability; assay type: in vivo, human
Summary of the method: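 In a nonrandomised, open-label phase I study, healthy men received 5, 10, 25 or 50 mg once daily for 14 days, with CSF sampled through a lumbar catheter. Safety was scored as the number of subjects with adverse events and summarised descriptively.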

glycine in CSF = assay: Phase I pharmacodynamics: glycine in CSF; assay type: in vivo, human; conditions: for E 14, increase in glycine in CSF from baseline at 14 hours: 14 h after first dose; for E 14, increase in glycine in CSF from baseline at 14 hours / E max, maximum increase in glycine in CSF from baseline / Ratio of AUECdiff, 0–14 (glycine in CSF) / E 312, increase in glycine in CSF from baseline at 312 hours: mean (SD); for E max, maximum increase in glycine in CSF from baseline / Ratio of AUECdiff, 0–14 (glycine in CSF): after first dose; for E 312, increase in glycine in CSF from baseline at 312 hours: before last dose (steady state trough)
Summary of the method: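 Healthy male volunteers took 5, 10, 25 or 50 mg orally each morning for 14 days in sequential ascending groups. CSF was drawn by lumbar catheter: three predose samples ~30 min apart, then hourly to 14 h after the first dose. A single lumbar puncture was taken before the day-14 dose. Glycine was measured by validated HPLC-MS/MS as its Marfey's derivative and expressed as % change from baseline (mean of three predose values).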

[2] = 5 mg once daily for 14 days (n = 6)
[3] = 10 mg once daily for 14 days (n = 6)
[4] = 25 mg once daily for 14 days (n = 8)
[5] = 50 mg once daily for 14 days (n = 5)
[6] = total on-treatment, all doses (n = 25)

C[C@@H](Oc1ccc(S(C)(=O)=O)cc1C(=O)N1C[C@@H]2C[C@]2(c2cc(C(F)(F)F)on2)C1)C(F)(F)F [BI 425809]
Abdominal pain, subjects with AE [1, 2]: 0 n (%)
Back pain, subjects with AE [1, 2]: 3 (50.0) n (%)
Catheter site pain, subjects with AE [1, 2]: 1 (16.7) n (%)
Diarrhea, subjects with AE [1, 2]: 0 n (%)
Dizziness, subjects with AE [1, 2]: 0 n (%)
Dry mouth, subjects with AE [1, 2]: 0 n (%)
Fatigue, subjects with AE [1, 2]: 0 n (%)
Gingivitis, subjects with AE [1, 2]: 0 n (%)
Muscle spasms, subjects with AE [1, 2]: 1 (16.7) n (%)
Musculoskeletal stiffness, subjects with AE [1, 2]: 0 n (%)
Nasopharyngitis, subjects with AE [1, 2]: 0 n (%)
Nausea, subjects with AE [1, 2]: 1 (16.7) n (%)
Neck pain, subjects with AE [1, 2]: 0 n (%)
Paraesthesia, subjects with AE [1, 2]: 1 (16.7) n (%)
Procedural headache, subjects with AE [1, 2]: 4 (66.7) n (%)
Procedural pain, subjects with AE [1, 2]: 0 n (%)
Somnolence, subjects with AE [1, 2]: 1 (16.7) n (%)
Tension headache, subjects with AE [1, 2]: 0 n (%)
Total with AEs (treatment-emergent) [1, 2]: 5 (83.3) n (%)
Upper abdominal pain, subjects with AE [1, 2]: 0 n (%)
Vomiting, subjects with AE [1, 2]: 1 (16.7) n (%)
Wound, subjects with AE [1, 2]: 0 n (%)
Abdominal pain, subjects with AE [1, 3]: 0 n (%)
Back pain, subjects with AE [1, 3]: 0 n (%)
Catheter site pain, subjects with AE [1, 3]: 0 n (%)
Diarrhea, subjects with AE [1, 3]: 0 n (%)
Dizziness, subjects with AE [1, 3]: 1 (16.7) n (%)
Dry mouth, subjects with AE [1, 3]: 0 n (%)
Fatigue, subjects with AE [1, 3]: 0 n (%)
Gingivitis, subjects with AE [1, 3]: 1 (16.7) n (%)
Muscle spasms, subjects with AE [1, 3]: 0 n (%)
Musculoskeletal stiffness, subjects with AE [1, 3]: 0 n (%)
Nasopharyngitis, subjects with AE [1, 3]: 0 n (%)
Nausea, subjects with AE [1, 3]: 2 (33.3) n (%)
Neck pain, subjects with AE [1, 3]: 1 (16.7) n (%)
Paraesthesia, subjects with AE [1, 3]: 0 n (%)
Procedural headache, subjects with AE [1, 3]: 4 (66.7) n (%)
Procedural pain, subjects with AE [1, 3]: 0 n (%)
Somnolence, subjects with AE [1, 3]: 0 n (%)
Tension headache, subjects with AE [1, 3]: 0 n (%)
Total with AEs (treatment-emergent) [1, 3]: 5 (83.3) n (%)
Upper abdominal pain, subjects with AE [1, 3]: 0 n (%)
Vomiting, subjects with AE [1, 3]: 1 (16.7) n (%)
Wound, subjects with AE [1, 3]: 1 (16.7) n (%)
Abdominal pain, subjects with AE [1, 4]: 1 (12.5) n (%)
Back pain, subjects with AE [1, 4]: 4 (50.0) n (%)
Catheter site pain, subjects with AE [1, 4]: 0 n (%)
Diarrhea, subjects with AE [1, 4]: 1 (12.5) n (%)
Dizziness, subjects with AE [1, 4]: 1 (12.5) n (%)
Dry mouth, subjects with AE [1, 4]: 1 (12.5) n (%)
Fatigue, subjects with AE [1, 4]: 1 (12.5) n (%)
Gingivitis, subjects with AE [1, 4]: 0 n (%)
Muscle spasms, subjects with AE [1, 4]: 0 n (%)
Musculoskeletal stiffness, subjects with AE [1, 4]: 1 (12.5) n (%)
Nasopharyngitis, subjects with AE [1, 4]: 0 n (%)
Nausea, subjects with AE [1, 4]: 2 (25.0) n (%)
Neck pain, subjects with AE [1, 4]: 1 (12.5) n (%)
Paraesthesia, subjects with AE [1, 4]: 0 n (%)
Procedural headache, subjects with AE [1, 4]: 5 (62.5) n (%)
Procedural pain, subjects with AE [1, 4]: 1 (12.5) n (%)
Somnolence, subjects with AE [1, 4]: 0 n (%)
Tension headache, subjects with AE [1, 4]: 1 (12.5) n (%)
Total with AEs (treatment-emergent) [1, 4]: 8 (100.0) n (%)
Upper abdominal pain, subjects with AE [1, 4]: 1 (12.5) n (%)
Vomiting, subjects with AE [1, 4]: 2 (25.0) n (%)
Wound, subjects with AE [1, 4]: 0 n (%)
Abdominal pain, subjects with AE [1, 5]: 0 n (%)
Back pain, subjects with AE [1, 5]: 1 (20.0) n (%)
Catheter site pain, subjects with AE [1, 5]: 0 n (%)
Diarrhea, subjects with AE [1, 5]: 0 n (%)
Dizziness, subjects with AE [1, 5]: 0 n (%)
Dry mouth, subjects with AE [1, 5]: 0 n (%)
Fatigue, subjects with AE [1, 5]: 1 (20.0) n (%)
Gingivitis, subjects with AE [1, 5]: 0 n (%)
Muscle spasms, subjects with AE [1, 5]: 0 n (%)
Musculoskeletal stiffness, subjects with AE [1, 5]: 0 n (%)
Nasopharyngitis, subjects with AE [1, 5]: 1 (20.0) n (%)
Nausea, subjects with AE [1, 5]: 0 n (%)
Neck pain, subjects with AE [1, 5]: 1 (20.0) n (%)
Paraesthesia, subjects with AE [1, 5]: 0 n (%)
Procedural headache, subjects with AE [1, 5]: 3 (60.0) n (%)
Procedural pain, subjects with AE [1, 5]: 0 n (%)
Somnolence, subjects with AE [1, 5]: 0 n (%)
Tension headache, subjects with AE [1, 5]: 0 n (%)
Total with AEs (treatment-emergent) [1, 5]: 4 (80.0) n (%)
Upper abdominal pain, subjects with AE [1, 5]: 0 n (%)
Vomiting, subjects with AE [1, 5]: 0 n (%)
Wound, subjects with AE [1, 5]: 0 n (%)
AEs of special interest, deaths, serious AEs on-treatment ([1]; healthy male volunteers, 5 to 50 mg for 14 days): no protocol‐specified AEs of special interest, deaths, or other serious AEs reported
Safety and tolerability (in words) ([1]; healthy male volunteers, multiple oral doses 5 to 50 mg for 14 days): safe and well tolerated; also recorded: generally well tolerated; also recorded: well tolerated, with no indication of safety concerns
Subjects reporting back pain ([1]; of the 25 subjects treated (8 subjects)): 32.0%
Subjects reporting procedural headache ([1]; of the 25 subjects treated (16 subjects)): 64.0%
Subjects reporting at least one treatment-emergent AE ([1]; of the 25 subjects treated (22 subjects)): 88.0%
Abdominal pain, subjects with AE [1, 6]: 1 (4.0) n (%)
Back pain, subjects with AE [1, 6]: 8 (32.0) n (%)
Catheter site pain, subjects with AE [1, 6]: 1 (4.0) n (%)
Diarrhea, subjects with AE [1, 6]: 1 (4.0) n (%)
Dizziness, subjects with AE [1, 6]: 2 (8.0) n (%)
Dry mouth, subjects with AE [1, 6]: 1 (4.0) n (%)
Fatigue, subjects with AE [1, 6]: 2 (8.0) n (%)
Gingivitis, subjects with AE [1, 6]: 1 (4.0) n (%)
Muscle spasms, subjects with AE [1, 6]: 1 (4.0) n (%)
Musculoskeletal stiffness, subjects with AE [1, 6]: 1 (4.0) n (%)
Nasopharyngitis, subjects with AE [1, 6]: 1 (4.0) n (%)
Nausea, subjects with AE [1, 6]: 5 (20.0) n (%)
Neck pain, subjects with AE [1, 6]: 3 (12.0) n (%)
Paraesthesia, subjects with AE [1, 6]: 1 (4.0) n (%)
Procedural headache, subjects with AE [1, 6]: 16 (64.0) n (%)
Procedural pain, subjects with AE [1, 6]: 1 (4.0) n (%)
Somnolence, subjects with AE [1, 6]: 1 (4.0) n (%)
Tension headache, subjects with AE [1, 6]: 1 (4.0) n (%)
Total with AEs (treatment-emergent) [1, 6]: 22 (88.0) n (%)
Upper abdominal pain, subjects with AE [1, 6]: 1 (4.0) n (%)
Vomiting, subjects with AE [1, 6]: 4 (16.0) n (%)
Wound, subjects with AE [1, 6]: 1 (4.0) n (%)
Subjects who discontinued due to AEs ([1]; two subjects of 25 (5-mg and 10-mg dose groups), AEs not considered drug-related): 8.0%
E 14, increase in glycine in CSF from baseline at 14 hours (glycine in CSF; 5 mg, N = 6): 18.0 (32.1) %
E max, maximum increase in glycine in CSF from baseline (glycine in CSF; 5 mg, N = 6): 35.3 (26.4) %
Ratio of AUECdiff, 0–14 (glycine in CSF) (glycine in CSF; 5 mg, N = 6): 16.0 (17.4) %
E 312, increase in glycine in CSF from baseline at 312 hours (glycine in CSF; 10 mg once daily, N = 4): 57% and 57.0 (48.3) %
E 14, increase in glycine in CSF from baseline at 14 hours (glycine in CSF; 10 mg, N = 6): 39.8 (14.5) %
E max, maximum increase in glycine in CSF from baseline (glycine in CSF; 10 mg, N = 6): 62.3 (15.3) %
Ratio of AUECdiff, 0–14 (glycine in CSF) (glycine in CSF; 10 mg, N = 6): 37.0 (12.1) %
E 312, increase in glycine in CSF from baseline at 312 hours (glycine in CSF; 25 mg once daily, N = 6): 38% and 37.9 (45.8) %
E 14, increase in glycine in CSF from baseline at 14 hours (glycine in CSF; 25 mg, N = 6): 60.9 (60.7) %
Ratio of AUECdiff, 0–14 (glycine in CSF) (glycine in CSF; 25 mg, N = 6): 53.0 (30.5) %
E max, maximum increase in glycine in CSF from baseline (glycine in CSF; 25 mg, N = 8): 136 (107) %
E 312, increase in glycine in CSF from baseline at 312 hours (glycine in CSF; 50 mg once daily, N = 5): 123% and 123 (52.5) %
E 14, increase in glycine in CSF from baseline at 14 hours (glycine in CSF; 50 mg, N = 5): 50.6 (33.8) %
E max, maximum increase in glycine in CSF from baseline (glycine in CSF; 50 mg, N = 5): 91.9 (89.9) %
Ratio of AUECdiff, 0–14 (glycine in CSF) (glycine in CSF; 50 mg, N = 5): 47.0 (35.3) %
Time at which CSF glycine levels reached their maximum (glycine in CSF; healthy volunteers, single oral doses, over dose groups): 6 to 10 h
